Results taken from ChEMBL document CHEMBL1136492, “Design and syntheses of melanocortin subtype-4 receptor agonists: evolution of the pyridazinone archetype” (Bioorg Med Chem Lett, 2003).

Tests used:
[1] = biological target: T1, Melanocortin receptor 4 (Homo sapiens, UniProt P32245); experiment: Concentration required to inhibit binding of [125I]NDP-alpha-MSH from membranes prepared from CHO cells expressing human MC4R; type: cell membranes
Method in brief: (§1)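 Competition binding using membranes from CHO cells expressing human MC4R, with [125I]-NDP-α-MSH as radioligand. IC50 is the compound concentration that inhibits radioligand binding by 50%. Values are means of at least two separate experiments.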

[2] = biological target: T1, Melanocortin receptor 4; experiment: Percentage of cAMP accumulation at 10 uM of compound relative to alpha-MSH, at human MC4R; type: functional
Method in brief: (§2)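 cAMP accumulation at human MC4R, measured relative to α-MSH. EC50 is the inflection point of the cAMP dose-response curve. Where no EC50 is given, the value is the accumulation at the highest concentration tested. %Max is the accumulation at 10 µM compound relative to α-MSH. Values are means of at least two separate experiments.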

[3] = biological target: T1, Melanocortin receptor 4; experiment: Concentration required to inhibit binding of [125I]-NDP-alpha-MSH from membranes prepared from CHO cells expressing human melanocortin subtype-4-receptor (MC4R); type: cell membranes; method in brief: as §1
[4] = biological target: T1, Melanocortin receptor 4; experiment: Effective concentration for cAMP accumulation relative to alpha-MSH at human MC4R; type: functional; method in brief: as §2
[5] = biological target: T1, Melanocortin receptor 4; experiment: Percentage of cAMP accumulation of compound relative to alpha-MSH, at human MC4R; type: functional; method in brief: as §2
[6] = biological target: Melanocortin receptor 5 (Homo sapiens, UniProt P33032); experiment: Concentration required to inhibit binding of [125I]NDP-alpha-MSH from membranes prepared from CHO cells expressing human melanocortin subtype-5-receptor (MC5R); type: cell membranes
Chain of Melanocortin receptor 5 (P33032 whole entry): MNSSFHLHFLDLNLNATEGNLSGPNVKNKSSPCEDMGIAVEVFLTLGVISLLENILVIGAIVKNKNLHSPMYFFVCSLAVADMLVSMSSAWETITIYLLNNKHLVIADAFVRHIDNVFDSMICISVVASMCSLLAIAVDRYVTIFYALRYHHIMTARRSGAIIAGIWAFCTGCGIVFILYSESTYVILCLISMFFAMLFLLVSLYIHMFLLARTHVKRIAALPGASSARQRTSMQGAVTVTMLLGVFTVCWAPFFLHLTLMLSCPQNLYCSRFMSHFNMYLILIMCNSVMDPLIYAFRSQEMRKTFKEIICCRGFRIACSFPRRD

[7] = biological target: Melanocortin receptor 3 (Homo sapiens, UniProt P41968); experiment: Concentration required to inhibit binding of [125I]NDP-alpha-MSH from membranes prepared from CHO cells expressing human melanocortin subtype-3-receptor (MC3R); type: cell membranes
Chain of Melanocortin receptor 3 (P41968 whole entry): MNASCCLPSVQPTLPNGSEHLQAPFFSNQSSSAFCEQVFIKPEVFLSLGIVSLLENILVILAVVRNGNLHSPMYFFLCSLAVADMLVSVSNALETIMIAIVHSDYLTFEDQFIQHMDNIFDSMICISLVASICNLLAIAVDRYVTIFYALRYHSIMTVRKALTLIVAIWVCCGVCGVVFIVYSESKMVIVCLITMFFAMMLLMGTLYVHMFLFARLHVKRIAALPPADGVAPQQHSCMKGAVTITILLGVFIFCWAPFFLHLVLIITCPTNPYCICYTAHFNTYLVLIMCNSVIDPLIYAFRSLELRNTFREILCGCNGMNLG

T1 sequence (P32245 whole entry): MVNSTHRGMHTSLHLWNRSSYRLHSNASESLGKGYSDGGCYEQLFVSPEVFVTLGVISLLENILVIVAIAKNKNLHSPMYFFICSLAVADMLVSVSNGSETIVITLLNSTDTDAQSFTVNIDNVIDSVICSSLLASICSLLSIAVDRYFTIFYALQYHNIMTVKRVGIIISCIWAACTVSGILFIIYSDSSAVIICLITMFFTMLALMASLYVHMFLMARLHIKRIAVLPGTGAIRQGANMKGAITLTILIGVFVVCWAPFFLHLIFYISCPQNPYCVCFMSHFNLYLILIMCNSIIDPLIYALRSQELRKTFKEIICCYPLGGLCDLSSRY

SMILES	IC50 [1] [nM]	Max [2] [%]	IC50 [3] [nM]	EC50 [4] [nM]	Max [5] [%]	IC50 [6] [nM]	IC50 [7] [nM]
COc1ccc(-n2nc(Sc3ccc(Cl)cc3)cc(CCC(C)NC(=O)[C@H]3CCNC[C@@H]3c3ccccc3)c2=O)cc1 (stereo partly drawn)			339	260	79		
COc1ccc(-n2nc(Sc3ccc(Cl)cc3)cc(CC(C)CNC(=O)[C@H]3CNCC[C@@H]3c3ccccc3)c2=O)cc1 (stereo partly drawn)			2170	> 5000	35		
COc1ccc(-n2nc(Sc3ccc(Cl)cc3)cc(CC[C@@H](C)NC(=O)[C@H]3CNCC[C@@H]3c3ccccc3)c2=O)cc1		77	33	177		1410	2170
COc1ccc(-n2nc(Sc3ccc(Cl)cc3)cc(CC[C@@H](C)NC(=O)[C@H]3CNC[C@@H]3c3ccccc3)c2=O)cc1 [listing 2 of 3 here]			190	405			
COc1ccc(-n2nc(Sc3ccc(Cl)cc3)cc(CC[C@@H](C)NC(=O)[C@H]3CCNC[C@@H]3c3ccccc3)c2=O)cc1		85	130	237			
COc1ccc(-n2nc(Sc3ccc(Cl)cc3)cc(CCCNC(=O)[C@H]3CNC[C@@H]3c3ccccc3)c2=O)cc1			1240	820	22		
COc1ccc(-n2nc(Sc3ccc(Cl)cc3)cc(CCC(=O)N[C@@H]3CCc4ccccc4NC3=O)c2=O)cc1			144	3060	34		
COc1ccc(-n2nc(Sc3ccc(Cl)cc3)cc(CC[C@H](C)NC(=O)[C@H]3CNCC[C@@H]3c3ccccc3)c2=O)cc1		65	1200	1730			
COc1ccc(-n2nc(Sc3ccc(Cl)cc3)cc(CCC(=O)NC3CCCCNC3=O)c2=O)cc1 (stereo not drawn)	2.27	0					
COc1ccc(-n2nc(Sc3ccc(Cl)cc3)cc(CC[C@@H](C)NC(=O)[C@@H]3CNCC[C@H]3c3ccccc3)c2=O)cc1		32	2060	> 5000			
COc1ccc(-n2nc(Sc3ccc(Cl)cc3)cc(C(C)CCNC(=O)[C@H]3CNCC[C@@H]3c3ccccc3)c2=O)cc1 (stereo partly drawn)			3930	> 5000	31		
COc1ccc(-n2nc(Sc3ccc(Cl)cc3)cc(CC[C@@H](C)NC(=O)[C@H]3CNCC[C@H]3c3ccccc3)c2=O)cc1		54	2240	4050			
O=C(N[C@H](Cc1ccc(Cl)cc1)C(=O)N1CCC(Cn2cncn2)(C2CCCCC2)CC1)[C@H]1CCc2ccccc2N1			1.2		97		
COc1ccc(-n2nc(Sc3ccc(Cl)cc3)cc(CC[C@H](C)NC(=O)[C@@H]3CNCC[C@H]3c3ccccc3)c2=O)cc1		5	2990				

More lines, now with the values ahead:

IC50 [1] [nM]	Max [2] [%]	IC50 [3] [nM]	EC50 [4] [nM]	Max [5] [%]	IC50 [6] [nM]	IC50 [7] [nM]	SMILES
5600	15						COc1ccc(-n2nc(Sc3ccc(Cl)cc3)cc(CCC(=O)NCCOc3ccccc3)c2=O)cc1
		41	227	82			COc1ccc(-n2nc(Sc3ccc(Cl)cc3)cc(CCC(C)NC(=O)[C@H]3CNCC[C@@H]3c3ccccc3)c2=O)cc1 (stereo partly drawn)
	13	9020					COc1ccc(-n2nc(Sc3ccc(Cl)cc3)cc(CC[C@H](C)NC(=O)[C@H]3CNCC[C@H]3c3ccccc3)c2=O)cc1
		380	250				COc1ccc(-n2nc(Sc3ccc(Cl)cc3)cc(CC[C@@H](C)NC(=O)[C@H]3CNC[C@@H]3c3ccccc3)c2=O)cc1 [listing 1 of 3 here]
	103			97			COc1ccc(-n2nc(Sc3ccc(Cl)cc3)cc(CC[C@@H](C)NC(=O)[C@H]3CNC[C@@H]3c3ccccc3)c2=O)cc1 [listing 3 of 3 here]
	38		> 5000				COc1ccc(-n2nc(Sc3ccc(Cl)cc3)cc(CC[C@@H](C)NC(=O)[C@@H]3CNCC[C@@H]3c3ccccc3)c2=O)cc1
		2750	> 5000	28			COc1ccc(-n2nc(Sc3ccc(Cl)cc3)cc(CCCNC(=O)[C@H]3CCNC[C@@H]3c3ccccc3)c2=O)cc1
		975	5800	67			COc1ccc(-n2nc(Sc3ccc(Cl)cc3)cc(CC[C@H](C)NC(=O)[C@H]3CNC[C@@H]3c3ccccc3)c2=O)cc1
		1970	500	20			COc1ccc(-n2nc(Sc3ccc(Cl)cc3)cc(CCCNC(=O)[C@H]3CNCC[C@@H]3c3ccccc3)c2=O)cc1
	12						COc1ccc(-n2nc(Sc3ccc(Cl)cc3)cc(CC[C@H](C)NC(=O)[C@@H]3CNCC[C@@H]3c3ccccc3)c2=O)cc1
